NPY2 pot ag: potentiates or activates human NPY-Y2 receptor; P49146; cells expressing NPY-Y2, potentiator/agonist read-out; activation, % at 3.6 µM; 0.45% of 220,000 active; AID 1359; in the data active means activation above about 27%;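 further: cells stimulated with NPY near EC25 plus isoproterenol at EC100; 0% = vehicle plus submaximal agonist and 100% = vehicle plus saturating agonist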
Target sequence (P49146 whole entry, looked up): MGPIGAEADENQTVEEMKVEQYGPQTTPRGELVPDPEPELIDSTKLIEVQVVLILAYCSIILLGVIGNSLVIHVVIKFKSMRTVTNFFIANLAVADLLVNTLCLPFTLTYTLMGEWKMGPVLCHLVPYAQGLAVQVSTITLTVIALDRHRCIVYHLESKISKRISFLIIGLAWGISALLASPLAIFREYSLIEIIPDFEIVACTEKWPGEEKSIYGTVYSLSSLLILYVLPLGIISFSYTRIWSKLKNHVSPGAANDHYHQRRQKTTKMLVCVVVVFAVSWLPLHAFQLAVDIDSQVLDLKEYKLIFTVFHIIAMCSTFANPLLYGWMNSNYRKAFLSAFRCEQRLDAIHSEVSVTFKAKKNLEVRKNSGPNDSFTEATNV
RAM inhibit: blocks the yeast RAM network | S. cerevisiae dse1pr::URA3 reporter, 5-FOA growth OD615, 2 d; analog-sensitive cbk1-as2 kinase mutant strain | inhibition, % at 50 µM | 1.8% of 190,000 active | AID 868;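 active means inhibition above a set limit, 3 SD over mean compound inhibition, cut at about 8.4% in these data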;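 further: 0% = DMSO-only wells with no growth and 100% = 10 µM 1-NA-PP1 full growth; inhibition rescues growth on 5-FOA so higher OD means more RAM inhibition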
NPY-Y2 antag: NPY-Y2 (human) receptor antagonism; P49146; NPY-Y2 expressing cells, antagonist mode; inhibition, % at 2.7 µM; 0.99% of 140,000 active; in the data active means inhibition above about 17%;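 further: 0% = vehicle with agonist challenge and 100% = reference antagonist with challenge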
NPY Y1 blocker: NPY-Y1 (human) receptor antagonism. inhibition, % at 3.6 µM. 1% of 200,000 active. HEK293-CNG Y1 cells, membrane potential fluorescence; NPY at EC95, then isoproterenol;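 active means inhibition above the campaign mean inhibition of all tested compounds plus 3 SD, cut at about 20% in these data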;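 further: 0% = DMSO wells given NPY plus isoproterenol and 100% = isoproterenol alone without NPY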
Target sequence (P25929 whole entry, looked up): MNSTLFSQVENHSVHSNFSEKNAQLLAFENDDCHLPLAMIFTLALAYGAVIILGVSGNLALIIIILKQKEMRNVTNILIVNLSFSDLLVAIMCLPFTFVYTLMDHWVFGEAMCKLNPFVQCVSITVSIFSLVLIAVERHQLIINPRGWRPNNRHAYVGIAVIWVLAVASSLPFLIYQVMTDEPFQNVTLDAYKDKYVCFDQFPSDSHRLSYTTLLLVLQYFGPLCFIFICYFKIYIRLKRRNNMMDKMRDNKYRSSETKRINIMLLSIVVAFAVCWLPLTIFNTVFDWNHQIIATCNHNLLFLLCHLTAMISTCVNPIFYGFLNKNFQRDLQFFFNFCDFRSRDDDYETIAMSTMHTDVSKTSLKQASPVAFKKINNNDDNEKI
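Material: HEK293 Y1/CNG channel cell line; also added: NPY (25 nM), isoproterenol (1 µM), Ro 20-1724 (25 µM); doses: one concentration, 3.6 µM, in 0.4% DMSO; schedule: compound incubation 1 h at room temperature, readout 45 min post-stimulation; technique: membrane potential fluorescence; measure: fluorescence ratio normalized to % inhibition between controls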
NPY1 pot ag: potentiators or agonists of human neuropeptide Y receptor Y1; 0.37% of 220,000 active; AID 1304; activation, % at 3.6 µM; NPY-Y1 expressing cells, potentiator/agonist activation; P25929; in the data active means activation above about 33%, passing the limit was not always enough;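 further: cells stimulated with NPY at EC10 then isoproterenol at EC100; 0% = low agonist plus stimulus and 100% = saturating agonist plus stimulus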
WT yeast gro inh: growth inhibition of WT yeast, mitochondrial fusion screen; mitochondrial fusion phenotypic screen, WT strain; inhibition, % at 10 µM; 2.1% of 190,000 active; AID 1362; in the data active means inhibition above about 58%; tested in S. cerevisiae
NPY-Y2 confirm: confirmation of human NPY-Y2 receptor potentiators or agonists; shares compounds with NPY2 pot ag; cell-based NPY-Y2 potentiator/agonist assay; activation, % at 3.6 µM; 20% of 450 active; AID 1539; in the data active means activation above about 33%
NPY-Y1 potentiator: NPY-Y1 potentiation or agonism as NPY-Y2 counter-screen | 20% of 450 active | shares compounds with NPY2 pot ag | activation, % at 3.6 µM | AID 1651 | Y1 HEK293-CNG cells, membrane potential fluorescence; in the data active means activation above about 45%;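 further: cells stimulated with submaximal NPY then isoproterenol with phosphodiesterase inhibitor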
NPY-Y1 ag 2: counter-screen for NPY-Y2 potentiators: agonists of human NPY-Y1; shares compounds with NPY2 pot ag; HEK293 Y1-CNGC, membrane potential fluorescence, agonism; activation, % at 3.6 µM; 37% of 450 active; AID 1702;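 active means activation above the mean of DMSO-only control wells plus 3 SD, cut at about 18% in these data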;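 further: cells stimulated with 1 µM isoproterenol plus the PDE inhibitor Ro 20-1724; 0% = isoproterenol with DMSO and no NPY and 100% = 40 nM NPY; Y1 agonists lower the membrane potential dye signal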
CNGC inhibitor: blocks CNG channel activity, counter-screen for NPY-Y2 potentiators | shares compounds with NPY2 pot ag | HEK293-CNG parental, isoproterenol cAMP, membrane potential fluorescence | inhibition, % at 3.6 µM | 32% of 450 active;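 active means inhibition above the control-well mean plus 3 SD of those wells, cut at about 22% in these data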;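 further: 0% = DMSO with isoproterenol and 100% = DMSO without isoproterenol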
Y2 agonist ctr: NPY-Y2 agonism, counter-screen for Y2 potentiators; activation, % at 3.6 µM; AID 1710; 56% of 450 active; shares compounds with NPY2 pot ag; HEK293 Y2/CNGC cells, membrane potential fluorescence, agonist mode;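 active means activation above the mean of solvent-only control wells plus 3 SD, cut at about 10% in these data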;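 further: cells stimulated by isoproterenol with no NPY added so direct agonism is tested; 0% = DMSO with isoproterenol alone and 100% = NPY at EC100 plus isoproterenol; agonism lowers probe fluorescence through less cAMP and CNG channel opening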
Numbers without * were called inactive; / = not tested or not shown. Rows were chosen to be rich in hits. Some 4.9% of all compounds tested hit in one or more screens of this group.

SMILES	NPY2 pot ag	RAM inhibit	NPY-Y2 antag	NPY Y1 blocker	NPY1 pot ag	WT yeast gro inh	NPY-Y2 confirm	NPY-Y1 potentiator	NPY-Y1 ag 2	CNGC inhibitor	Y2 agonist ctr
Cc1cc(C)nc(Oc2ccc(Br)cc2)n1	91.1*	/	/	/	-7.4	/	0.4	3.9	-7.7	1.2	3.0
O=C(COC(=O)CCc1nc2ccccc2c(=O)[nH]1)NCc1ccc(F)cc1	102.0*	/	/	/	-17.3	/	-2.8	-3.5	-12.8	-2.0	-6.0
CNC(=O)C1CC(=O)N(CCc2ccccc2)C(=Nc2ccc(OC)cc2)S1 (configuration not stated)	2.2	4.2	/	1.9	-0.7	-1.9	/	/	/	/	/
CC(NCc1ccc(S(N)(=O)=O)cc1)C(=O)Nc1cc([N+](=O)[O-])ccc1Cl (configuration not stated)	3.1	4.1	/	-1.9	-16.2	-9.1	/	/	/	/	/
CCOC(=O)c1c(C)[nH]c(C(=O)COC(=O)c2ccc(O)cc2)c1C	45.4*	/	/	/	8.2	/	-8.9	-15.9	-12.9	-11.0	-3.4
O=C(Nc1ccccc1Cl)c1c(F)c(F)c(F)c(F)c1F	31.6*	/	1.9	-12.8	30.7	/	0.9	14.8	-2.9	12.0	16.1*
Cc1nn(CC(=O)OCC(=O)NC(C)c2ccccc2)c(C)c1[N+](=O)[O-] (configuration not stated)	91.5*	-0.7	/	5.4	17.8	-3.7	-7.6	-1.2	-7.4	-1.1	6.8
CCC1S/C(=C(\C#N)C(N)=O)N(c2ccc(F)cc2)C1=O (configuration not stated)	14.2	2.0	1.3	2.1	12.7	18.2	/	/	/	/	/
Cc1nn(CC(=O)NC(C)c2ccccc2)c(C)c1[N+](=O)[O-] (configuration not stated)	-2.7	0.4	/	5.0	4.0	-11.9	/	/	/	/	/
COC(=O)c1cc(NC(=O)c2c(Cl)nc3sccn23)cc(C(=O)OC)c1	6.7	4.9	1.6	-3.3	-5.7	-12.7	/	/	/	/	/
Cc1nn(Cc2ccccc2Cl)c(C)c1NC(=O)c1nc2ncccn2n1	3.2	1.6	0.7	7.3	-3.6	-9.2	/	/	/	/	/
Cc1cc2n(n1)C(c1sccc1C)Nc1ccccc1-2 (configuration not stated)	1.4	3.7	1.1	4.2	-7.0	7.4	/	/	/	/	/
Oc1ccc(Cl)cc1Cc1cc(Cl)ccc1O	62.2*	-1.2	-3.6	-8.2	64.6	82.4	39.3*	34.8	36.1*	28.4*	32.2*
O=C(NNC(=O)c1sccc1-n1cccc1)Nc1ccccc1	-9.4	0.8	/	2.4	2.3	-5.6	/	/	/	/	/
COc1ccc(NS(=O)(=O)c2ccc(OC)c(N(C)S(=O)(=O)c3ccc(Cl)cc3)c2)cc1	35.1*	5.7	3.2	3.5	-9.9	-2.4	-2.0	-30.9	-22.2	-8.6	-2.9
NC(=O)c1c(-c2ccc(Cl)cc2Cl)csc1NC(=O)Cc1ccccc1	32.0*	3.9	6.8	15.8	-56.2	2.4	-8.1	-44.1	-37.3	-17.2	-6.3
Cc1ccc(/C=N/NC(=O)CNC(=O)COc2ccccc2)cc1	11.0	-0.4	2.4	-3.9	-24.1	1.1	/	/	/	/	/
Cc1ccc(C)c(Nc2nc(N)c3ccccc3n2)c1	36.4*	1.0	/	-0.4	21.0	77.0	63.5*	81.6*	43.7*	57.6*	55.5*
O=C1/C(=C\c2ccc(O)c(O)c2)C(c2ccccc2)=NN1c1ccccc1	25.7*	8.0	/	-5.5	21.4	5.9	9.6	7.9	-1.1	8.1	7.2
CCOC(=O)c1ccc(NC(=S)NCCC2=CCCCC2)cc1	-18.5	-1.1	0.4	3.6	-6.0	14.0	/	/	/	/	/
NC(=O)C1CCN(CC(=O)Nc2cccc(C(=O)Nc3cccc(C(F)(F)F)c3)c2)CC1	41.4*	1.0	-0.8	0.3	32.7	-3.5	-0.1	-2.4	-7.8	-2.4	-9.6
Oc1ccc(-c2n[nH]c(C(F)(F)F)c2-c2ccccc2)c(O)c1	52.6*	0.6	/	-2.9	13.9	-17.2	16.8	-4.2	-13.3	3.6	14.9*
CN(C)C=Nc1ncc2c3ccccc3n(CCN(C)C)c2c1C#N	100.8*	0.1	1.6	-3.3	-36.8	2.1	-7.2	-11.3	-22.5	-11.6	-14.6
COc1ccc(Cn2nnnc2C(c2cc3cc(C)ccc3[nH]c2=O)N2CCOCC2)cc1 (configuration not stated)	8.7	1.4	3.2	-0.8	12.4	-10.7	/	/	/	/	/
OC1(c2ccc(OC(F)F)cc2)CSC(=Nc2cccnc2)N1Cc1ccco1 (configuration not stated)	35.4*	1.8	/	-3.8	29.2	36.3	12.7	22.4	8.8	9.3	12.6*
SMILES	NPY2 pot ag	RAM inhibit	NPY-Y2 antag	NPY Y1 blocker	NPY1 pot ag	WT yeast gro inh	NPY-Y2 confirm	NPY-Y1 potentiator	NPY-Y1 ag 2	CNGC inhibitor	Y2 agonist ctr
O=C(Cn1c(-c2cscn2)nc2ccccc21)Nc1ccc2ccccc2c1	29.2*	11.0*	-1.1	-9.7	43.7	1.0	18.1	36.6	27.2*	31.6*	25.2*
CN(CC1CCCO1)S(=O)(=O)c1ccc(C(=O)Nc2nc3cc4c(cc3s2)OCO4)cc1 (configuration not stated)	43.3*	/	1.1	0.1	12.9	7.0	3.0	-8.6	-22.8	-12.4	7.0
COc1cc(C(=S)N2CCN(c3ccccc3Cl)CC2)cc(O)c1O	30.7*	0.5	/	1.7	16.4	-2.7	0.5	7.6	-1.4	7.5	23.0*
COc1ccc2[nH]cc(CCNC(=S)NC3CCCC3)c2c1	12.5	1.3	/	-5.0	16.2	0.8	/	/	/	/	/
N#Cc1c(N)n(CCNC(=O)c2ccccc2)c2nc3ccccc3nc12	-16.8	5.8	-1.0	-3.3	-10.2	-19.5	/	/	/	/	/
Nc1c(S(=O)(=O)c2cccs2)c2nc3ccccc3nc2n1CCc1ccccc1	11.4	4.4	2.4	-4.5	15.6	-12.8	/	/	/	/	/
COCCN1Cc2cccc(C(=O)Nc3c(C)cc(C)cc3C)c2C1=O	-6.8	0.8	-0.1	4.8	6.7	15.5	/	/	/	/	/
Cc1nn(-c2ccccc2)c2sc(C(=O)NC3CC3)cc12	45.0*	1.3	0.3	-0.3	-5.7	16.1	-4.7	-3.2	4.2	0.8	-0.1
Cc1ccc(S(=O)(=O)N2CCN(CC(=O)N/N=C\c3ccc(Cl)c([N+](=O)[O-])c3)CC2)cc1	26.6*	-1.1	-3.4	-3.8	21.8	1.9	13.9	19.6	14.3	24.6*	12.3*
Fc1nc(F)c(F)c(NCCCNc2c(F)c(F)nc(F)c2F)c1F	27.6*	3.1	/	-7.3	33.8	72.5*	18.8	23.7	24.8*	22.5*	32.4*
